Shown are actives, neighbours in structure and some others; about 2.2% of the full set was active somewhere.
MT1-MMP act inh = blockers of MT1-MMP proenzyme processing, primary screen, HT1080 RFP-PRO-GFP cells, GFP/RFP fluorescence; GFP/RFP ratio fluorescence, overnight; percent of plate control window, DMSO zero; 360,000 tested, 0.061% active; AID 651647, 2012; GFP/RFP ratio change, % at 20 µM;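 active = GFP/RFP ratio change of at least 30% with cell ATP level not reduced by more than half and red fluorescence within 50% of control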
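Test system: HT1080 RFP-PRO-GFP cells; Benchmarks: DMSO and RFP-L50D-GFP cell wells; Timing: cells overnight before dosing, compound overnight, 37 °C, 5% CO2; Compound: one 20 µM compound dose with 1% DMSO; Read-out: GFP/RFP fluorescence ratio.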
SKN-1 block = suppressors of acrylamide-induced Pgst-4::GFP reporter in worms, primary screen, SKN-1 inhibitor project, whole organism, uHTS, GFP/RFP fluorescence ratio, strain VP596; C. elegans VP596 Pgst-4::GFP/RFP ratio, 24 h; inhibition, % at 21.8 µM; 360,000 tested, 0.49% active; AID 624304, 2012;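 active = interference check ratio from 0.5 to 1.5 plus GFP to RFP signal ratio inhibition reaching or exceeding a fixed threshold, cut at about 30% in these data, passing the limit was not always enough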
Tn7 DDE FP = inhibitors of Tn7 peptide binding to fibrin DD(E), primary screen, biochemical, fluorescence polarization, human fibrin, Tn7 probe | Fibrinogen beta chain (Homo sapiens), P02675 | FP displacement of FITC-Tn7 peptide from fibrin DD(E); 0% = median of compound wells per plate | inhibition, % at 8.3 µM | 370,000 tested, 0.13% active;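 active = inhibition above the mean of compounds falling within the control limits plus 3 SD of them, cut at about 14% in these data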;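 also: 0% = plate median of compound wells and 100% = 10 µM Aha-Tn7 peptide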
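Measure: % inhibition scaled between sample-field median and high-control FP; Test system: human fibrin DD(E); Quantity: 2 µM final DD(E) protein; Doses: one dose, 8.3 µM nominal; Schedule: compound with protein 10 min, then 3 h after probe, room temperature; Detection: fluorescence polarization; Medium: Tris buffer with calcium and detergent, pH 7.8.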
Neddyl block = inhibitors of cullin neddylation, primary screen, biochemical, TR-FRET, uHTS, NAE and Ubc12 | AID 651699, 2012 | 360,000 tested, 0.58% active | calls only at 25 µM | NEDD8-conjugating enzyme Ubc12 (Homo sapiens) + NEDD8-activating enzyme E1 regulatory …; in the data active = inhibition above about 36%
DDE Tn6 FP inh = inhibitors of Tn6 peptide binding to fibrin DD(E), primary screen, biochemical, fluorescence polarization, human fibrin, Tn6 probe; 370,000 tested, 0.21% active; inhibition, % at 8.3 µM; AID 720509, 2013; Fibrin DD(E) TRITC-Tn6 fluorescence polarization displacement;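 active = inhibition above a per-campaign cutoff: mean of compounds within control limits plus 3 SD, cut at about 15% in these data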;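 also: 0% = median of all compound wells on the plate and 100% = blocking peptide control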
proKLK7 act = proKLK7 zymogen activators, primary screen, biochemical, fluorescence intensity; 370,000 tested, 0.9% active; activation, % at 7 µM; Kallikrein-7 (Homo sapiens), P49862; purified proKLK7, EDANS-DABCYL substrate fluorescence; 100% is mature enzyme control, 0% vehicle; AID 652039, 2013;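 active = activation above the mean of all tested compounds plus 3 SD, computed per campaign excluding outliers beyond control limits, cut at about 13% in these data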
Target sequence (P49862 whole entry, looked up): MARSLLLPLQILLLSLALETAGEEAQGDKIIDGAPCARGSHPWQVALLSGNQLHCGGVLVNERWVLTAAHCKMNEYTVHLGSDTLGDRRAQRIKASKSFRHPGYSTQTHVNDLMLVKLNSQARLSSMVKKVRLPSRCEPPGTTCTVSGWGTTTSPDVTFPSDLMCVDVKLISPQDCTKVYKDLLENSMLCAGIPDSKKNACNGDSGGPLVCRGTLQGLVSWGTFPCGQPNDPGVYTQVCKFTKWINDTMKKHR
* hit, by the source's call; i = inactive; x = no result shown; + = active, no number.

SMILES | MT1-MMP act inh | SKN-1 block | Tn7 DDE FP | Neddyl block | DDE Tn6 FP inh | proKLK7 act
C[C@]12CCC3C(CC[C@H]4C[C@H](O)CC[C@]34C)C1C[C@@H](O)[C@@H]2O (some centres not stated) | 0 | -9 | 0 | i | 1 | 0
COCCCn1c(N)c(C(=O)Nc2ccccc2)c2nc3ccccc3nc21 | -5 | -3 | -2 | x | -4 | -6
O=C1NC(=O)C(=Cc2ccccc2[N+](=O)[O-])C(=O)N1 | 0 | -5 | -2 | i | -4 | 1
CC1CC(C)CN(C(=O)COC(=O)c2cn(C)c3ccccc23)C1 (configuration not stated) | -2 | 12 | -9 | i | 0 | 0
COc1ccc(CCn2c(O)c(C=Nc3ccc(NC(C)=O)cc3)c(=O)[nH]c2=O)cc1OC | -1 | 9 | 0 | x | 4 | 0
O=C1C=C(N2CC2)c2ccccc2C1=O | 19 | 37* | 4 | i | -6 | 1
Cc1ccc(Cl)cc1-n1c(O)c(C=NCCCN2CCOCC2)c(=O)[nH]c1=O | -2 | -13 | -8 | i | -9 | 1
COCCCn1c(N)c(C(=O)NCc2ccco2)c2nc3ccccc3nc21 | x | x | -5 | x | 3 | 34*
Cc1[nH]c2ccccc2c1CCN | -9 | -14 | -1 | i | -4 | 0
CCN(CC)c1ccc(/C=C2\C(=O)NC(=O)N(Cc3ccco3)C2=O)cc1 | -35 | 48* | -6 | i | 1 | 0
COc1ccc(CN2CCN(c3ccccc3F)CC2)cc1O | -2 | 46* | -6 | i | -3 | 0
C=CCn1c(C)c(C=C2C(=O)NC(=O)NC2=O)c2ccccc21 | 2 | 40* | -7 | i | -1 | 0
Cc1ccc(-n2c(O)c(C=Nc3ccc(S(=O)(=O)N(C)C)cc3)c(=O)[nH]c2=O)cc1 | -207 | 34* | 4 | i | -2 | -1
Cc1cccc(N2C(=O)NC(=O)/C(=C\c3ccc4c(c3)CCCN4Cc3ccccc3)C2=O)c1 | -6 | 40* | 1 | i | -7 | 0
CC(NC(C)(C)C)C(=O)c1cccc(Cl)c1 (configuration not stated) | 2 | 18 | 4 | i | 5 | 0
Cc1ccc(N2C(=O)NC(=O)/C(=C/c3ccoc3)C2=O)cc1 | -94 | 15 | -6 | + | 4 | -1
Cc1cccnc1-n1c(-c2ccccc2)nc2ccccc2c1=O | 4 | -8 | 7 | i | 7 | 0
Cc1ccccc1N1C(=O)NC(=O)/C(=C/c2ccc(N3CCOCC3)o2)C1=O | -48 | 19 | -6 | i | 2 | -1
Cc1ccccc1N1C(=O)NC(=O)/C(=C\c2cc(Br)c(N3CCOCC3)o2)C1=O | -123 | 38* | -3 | i | 0 | 1
CCCCN1C(=O)/C(=C/c2ccc(N(C)C)cc2)C(=O)N(Cc2ccco2)C1=O | -63 | 40* | -8 | i | 3 | 0
Cc1ccc(-c2cc(-c3ccc(C)cc3)[n+](-c3ccccc3)c(-c3ccc(C)cc3)c2)cc1 | -14 | 11 | x | + | x | x
CCCNC(=O)N1CCC2(CC1)OCCO2 | 5 | -5 | -5 | i | -8 | 0
COc1cc(C(=O)Nc2ccc(Br)cc2C(=O)c2ccccc2)cc(OC)c1OC | 1 | 5 | 1 | i | 0 | 26*
O=C1NC(=O)C2(Cc3ccccc3N3CCCC32)C(=O)N1c1cccc(Cl)c1 (configuration not stated) | -7 | -21 | -4 | i | 4 | -1
CCCCn1c(NC(=O)c2ccc(Br)o2)c(C(=O)OCC)c2nc3ccccc3nc21 | -85 | 12 | 4 | x | 2 | 19*
OCC[n+]1c2ccccc2nc2ccc(N3CCOCC3)cc21 | 11 | 38* | 1 | i | 10 | 0

Bioassay records from PubChem BioAssay.
